For test [1], the target named is c-Jun N-terminal kinase, JNK (Homo sapiens) (UniProt P45983+P53779+P45984). As to the kind of experiment: Inhibition of JNK phosphorylation in human HeLa cells at 20 uM after 3 hrs by Western blotting analysis. In kind it is cell-based. The essentials: (§1)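 HeLa cells exposed to 20 μM compound for 3 h. Lysed in Tris pH 7.4/NaCl/NP-40/deoxycholate/SDS buffer with protease and phosphatase inhibitors, protein by BCA. Then 20 μg protein on 8–10% SDS-PAGE, transferred to nitrocellulose and blocked with 5% milk. Primary antibodies overnight at 4 °C, detection by chemiluminescence. Phospho-ERK1/2, -JNK and -p38 quantified by densitometry (n = 3, ANOVA).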

Test [2] addresses T1, Mitogen-activated protein kinase; ERK1/ERK2 (Homo sapiens) (UniProt P27361+P28482). The experiment in a line: Inhibition of ERK1/2 phosphorylation in human HeLa cells at 20 uM after 3 hrs by Western blotting analysis. In kind it is cell-based. In short, it runs like this:
as §1
For orientation: In western blotting, separated proteins are transferred to a membrane and probed.

In test [3] the target is MAP kinase p38 (Homo sapiens) (UniProt O15264+Q15759+Q16539+P53778). As to the kind of experiment: Inhibition of p38 phosphorylation in human HeLa cells at 20 uM after 3 hrs by Western blotting analysis. In kind it is cell-based. In short, it runs like this: as §1
For test [4], the target named is T1, Mitogen-activated protein kinase; ERK1/ERK2 (Homo sapiens). As to the kind of experiment: Inhibition of ERK1/2 phosphorylation in human HeLa cells after 3 hrs by Western blotting analysis. Type of test: cell-based. The essentials: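 HeLa cells exposed to compound at indicated concentrations (2.5 to 40 μM range) for 3 h, with PD98059 as positive control. Lysate protein (20 μg) was run on SDS-PAGE and Western blotted for phospho-ERK1/2. Blots were quantified by densitometry (n = 3, ANOVA).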

Another test has as its system HeLa. The experiment in a line: Cytotoxicity against human HeLa cells assessed as decrease in cell viability at 50 uM after 48 hrs by WST-8-based colorimetric assay. Type of test: functional. The essentials: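 HeLa cells in 96-well plates given 50 μM compound for 48 h. Viability read with CCK-8: phenol red-free DMEM containing 10% WST-8 added, 1 h at 37 °C, then OD at 450 nm. Computed from the mean of three wells (n = 3, ANOVA).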

Activity calls are given as the source filed them. No cut-off for these calls is given here.

T1 sequence (P27361 whole entry, looked up): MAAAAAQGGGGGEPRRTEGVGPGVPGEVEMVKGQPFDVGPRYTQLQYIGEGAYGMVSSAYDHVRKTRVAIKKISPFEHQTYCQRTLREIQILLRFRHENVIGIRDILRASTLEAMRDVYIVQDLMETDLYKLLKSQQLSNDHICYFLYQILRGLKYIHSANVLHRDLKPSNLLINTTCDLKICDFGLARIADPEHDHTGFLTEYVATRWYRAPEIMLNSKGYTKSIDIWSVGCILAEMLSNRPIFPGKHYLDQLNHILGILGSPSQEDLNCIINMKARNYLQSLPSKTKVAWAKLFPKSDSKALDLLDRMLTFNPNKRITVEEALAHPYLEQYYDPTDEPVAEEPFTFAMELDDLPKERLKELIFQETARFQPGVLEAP
T1 sequence (P28482 whole entry, looked up): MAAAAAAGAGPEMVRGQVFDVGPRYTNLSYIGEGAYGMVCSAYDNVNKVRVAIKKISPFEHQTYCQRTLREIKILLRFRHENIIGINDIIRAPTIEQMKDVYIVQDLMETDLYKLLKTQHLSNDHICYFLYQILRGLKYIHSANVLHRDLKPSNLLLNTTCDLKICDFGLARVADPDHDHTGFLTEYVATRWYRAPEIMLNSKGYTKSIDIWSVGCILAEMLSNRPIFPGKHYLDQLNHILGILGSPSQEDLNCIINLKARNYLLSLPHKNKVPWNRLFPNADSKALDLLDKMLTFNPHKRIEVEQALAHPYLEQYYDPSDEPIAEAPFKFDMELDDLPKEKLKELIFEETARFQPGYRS

As for `C=C(C)[C@H]1CC/C(C)=C/CCC2=C[C@H]1OC2=O`, the inhibition entry in test [1] and in test [3] was “inactive” throughout. The inhibition entry in test [2] was “Active”.
Turning to `C/C1=C\CCC2=C[C@H](C/C(C)=C/CC1)OC2=O`, in test [4], the inhibition entry was “Dose-dependent effect”. The inhibition result in test [1] and in test [3] was “inactive” each time.
On to `C=C(C)[C@H]1CC[C@]2(C)[C@@H]([N+](=O)[O-])CC[C@@]23C(=O)O[C@@H]1[C@@H]3O`, for which the inhibition result in test [1] and in test [3] was “inactive” each time. The inhibition entry in test [2] is “Active”.
With `COC(=O)[C@]1(C)[C@@H]2/C=C(/C=O)CC/C=C(\C)CC[C@H]21`, the outcome in the test with HeLa was Active.
The same measure, in the same setting: then `C/C1=C\CC/C(C=O)=C\[C@@H]2[C@@H](CC1)[C@]2(C)CO`, with “Active”.
As for `CC1(C)[C@@H]2CC[C@@]3(C)O[C@@H]3CC/C(C=O)=C\[C@@H]21`, the inhibition entry in test [1] and in test [3] was “inactive” throughout. In addition, the inhibition entry in test [2] is “Active”.
`COc1cccc(-c2cc(=O)c3ccccc3o2)c1N`: the inhibition entry in test [2] is “Active”.
Regarding `CC(=O)O[C@H]1/C=C(\C=O)CC/C=C(\C)CC/C=C(\C)C1`, the outcome in the test with HeLa was Active.
Take `C/C1=C\CC/C(C=O)=C\[C@H]2[C@@H](C[C@H]1O)C2(C)C`: the inhibition result in test [1] and in test [3] was “inactive” in each case. For the same compound, the inhibition entry in test [2] is “Active”.
Turning to `C[C@@H]1CC(=O)C=C2CC[C@@H]3[C@@H](C3(C)C)[C@]21C`, the inhibition result in test [4] was “Dose-dependent effect”. The inhibition result in test [1] and in test [3] was “inactive” throughout.
Take `CC(=O)OC[C@]1(C)[C@@H]2/C=C(/C=O)CC/C=C(\C)CC[C@H]21`: the inhibition entry in test [1] and in test [3] was “inactive” throughout. In addition, the inhibition entry in test [2] is “Active”.
For `C/C1=C\CC/C(C=O)=C\[C@@H]2[C@@H](CC1)C2(C)C`, the inhibition result in test [1] and in test [3] was “inactive” each time. Besides, the inhibition result in test [2] was “Active”.
As to `C=C(C)[C@H]1CCC(=C)[C@@H](O)CCC2=C[C@H]1OC2=O`, the inhibition entry in test [1] and in test [3] was “inactive” throughout. For the same compound, in test [2], the inhibition entry is “Active”.
Turning to `C=C(C)[C@H]1C/C=C(\C)[C@@H](O)CCC2=C[C@H]1OC2=O`, the outcome in the test with HeLa was Active.
With `C/C1=C\CCC2=CC(O)(C/C(C)=C/CC1)OC2=O` (racemic), the inhibition result in test [1] and in test [3] was “inactive” each time. Besides, the inhibition result in test [2] is “Active”. Besides, in the test with HeLa, the outcome was inactive.

The values above are taken from ChEMBL document CHEMBL2331229, “Extracellular signal-regulated kinases (ERK) inhibitors from Aristolochia yunnanensis” (J Nat Prod, 2013).
